According to ChEMBL document CHEMBL1130177, “6 beta-Propynyl-substituted steroids: mechanism-based enzyme-activated irreversible inhibitors of aromatase” (J Med Chem, 1997):

Legend:
[1] = The T1/2 value was obtained from the time point at which each half-time reached 50% of its value at zero time; assay type: ADME
How it was run: (§1)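 Inhibitor, various concentrations, preincubated at 37 °C with placental microsomes (0.08-0.1 mg/mL) and NADPH (0.1 mM) in 0.1 M phosphate pH 7.4. Aliquots taken over time, diluted 10-fold in cold buffer, then assayed with 0.25 µM [1β-3H]androstenedione plus NADPH-generating system, 30 min at 37 °C. Half-lives plotted against 1/[I] (Kitz-Wilson); Ki(inact) from X-intercept, T1/2 from Y-intercept; duplicate determinations.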

Aromatase [2] = target: T1, Aromatase (Homo sapiens, UniProt P11511); assay: Inhibition of human placental microsome Cytochrome P450 19A1
T1 sequence (P11511 whole entry): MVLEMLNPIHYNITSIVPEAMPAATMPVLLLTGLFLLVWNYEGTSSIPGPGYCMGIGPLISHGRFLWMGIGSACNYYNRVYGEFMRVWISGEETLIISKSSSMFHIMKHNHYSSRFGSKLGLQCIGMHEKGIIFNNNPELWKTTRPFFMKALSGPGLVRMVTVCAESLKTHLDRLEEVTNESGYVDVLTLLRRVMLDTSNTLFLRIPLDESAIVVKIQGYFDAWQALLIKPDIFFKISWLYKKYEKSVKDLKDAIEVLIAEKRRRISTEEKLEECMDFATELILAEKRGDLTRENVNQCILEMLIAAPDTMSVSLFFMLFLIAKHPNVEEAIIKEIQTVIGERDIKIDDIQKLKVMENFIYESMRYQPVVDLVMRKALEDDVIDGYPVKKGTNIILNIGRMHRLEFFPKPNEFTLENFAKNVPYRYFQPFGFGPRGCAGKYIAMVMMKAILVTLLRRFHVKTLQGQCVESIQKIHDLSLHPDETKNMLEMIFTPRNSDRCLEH
How it was run: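 Tritiated-water release assay in 0.1 M phosphate pH 7.4. Lyophilized human placental microsomes (0.25 mg) with 0.25 µM [1β-3H]androstenedione, glucose 6-phosphate 5.3 mM, NADP 0.6 mM, G6PDH, 1.0 mM EDTA. Inhibitors from 10^-5 to 10^-8 M, added in ethanol. 15 min at 37 °C; CHCl3 extraction, then the aqueous phase counted by scintillation.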

[3] = Compound was tested for inactivation kinetic values; conditions: read-out: Ki app (inact); how it was run: as §1
Aromatase [4] = target: T1, Aromatase; assay: Binding affinity for human placental microsome Cytochrome P450 19A1 by nonlinear regression analysis; conditions: read-out: Ki app
How it was run: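 Human placental microsomes (0.025-0.03 mg protein) in 1.0 mL 0.1 M phosphate buffer pH 7.4, 37 °C in air, 10 min, initial velocity conditions. [1β-3H]androstenedione diluted with unlabelled androstenedione, 0.005-0.25 µM. Inhibitor at 250, 375 and 500 nM, plus no-inhibitor controls and 0-min blanks. 3H2O release counted; Ki derived by regression analysis; duplicate determinations.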

[5] = Selectivity index of Kcat/app Ki(inact)
How it was run: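 Lyophilized human placental microsomes (0.08-0.1 mg/mL protein) were preincubated at 37 °C with varied inhibitor concentrations and 0.1 mM NADPH in 0.1 M phosphate buffer, pH 7.4. Timed aliquots were diluted 10-fold in cold buffer. Residual activity was read as 3H2O release from 0.25 µM [1β-3H]androstenedione with an NADPH-generating system (30 min, 37 °C). Half-life versus 1/[I] (Kitz-Wilson) gave Ki(inact) and kcat. Duplicates.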

[6] = The T1/2 values were obtained from the time point at which each half-time reached 50% of its value at zero time; assay type: ADME; how it was run: as §1

Structure (SMILES)	T1/2 [1]	IC50 (Aromatase [2])	KI (inactivation) [3]	Ki (Aromatase [4])	Selectivity index [5]	T1/2 [6]
C#CC[C@@H]1CC2C3CCC(=O)C3(C)CCC2C2(C)CCC(=O)C=C12 (some centres undefined)	7.6 min	31 nM	72.4 nM	10 nM	21	
C#CC[C@]12CCC(=O)C=C1CC[C@@H]1[C@@H]2CC[C@]2(C)C(=O)CC[C@@H]12 [PLOMESTANE]		56.2 nM	59.5 nM	15.2 nM	24	8.9 min
C#CC[C@H]1CC2C(CCC3(C)C(=O)CCC23)C2CCC(=O)C=C21 (some centres undefined)		187 nM		65.8 nM		
C#CC[C@H]1CC2C3CCC(=O)C3(C)CCC2C2(C)CCC(=O)C=C12 (some centres undefined)		176 nM		37 nM		
C#CC[C@@H]1CC2C(CCC3(C)C(=O)CCC23)C2CCC(=O)C=C21 (some centres undefined)	8.9 min	275 nM	19.8 nM	47.6 nM	65	
